Residues, ends and D or L forms follow the SMILES beside them.
How the values were obtained:
[1] = biological target: T1, C5a anaphylatoxin chemotactic receptor 1 (Homo sapiens, UniProt P21730); assay: Antagonist activity at human C5aR in CD88 transfected RBL cells assessed as inhibition of C5a-induced glucosaminidase release; assay type: functional, cell-based
T1 sequence (P21730 whole entry): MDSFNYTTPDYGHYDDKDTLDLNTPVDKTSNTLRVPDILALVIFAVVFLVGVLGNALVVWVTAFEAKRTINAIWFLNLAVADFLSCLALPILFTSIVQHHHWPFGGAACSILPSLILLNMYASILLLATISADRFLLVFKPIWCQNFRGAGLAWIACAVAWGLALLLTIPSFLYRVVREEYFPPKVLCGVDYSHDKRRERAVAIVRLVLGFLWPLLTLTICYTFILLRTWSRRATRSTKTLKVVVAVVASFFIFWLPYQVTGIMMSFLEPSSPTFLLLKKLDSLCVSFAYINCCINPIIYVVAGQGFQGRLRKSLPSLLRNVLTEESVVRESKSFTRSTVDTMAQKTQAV
Procedure, shortened: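 Functional antagonism read as inhibition of glucosaminidase release stimulated by C5a from RBL cells transfected with CD88 (RBL+); IC50 in µM.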

[2] = Stability in human liver microsome after 1 hr; assay type: ADME; conditions: liver microsomes, read-out: Stability
Procedure, shortened: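 Compound incubated with human liver microsomes, 1 h at 37 °C; read-out is % of parent remaining.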

Vasopressin V1a receptor = Vasopressin V1a receptor (Homo sapiens, UniProt P37288); assay: Binding affinity to V1a receptor
Vasopressin V1a receptor, sequence (P37288 whole entry): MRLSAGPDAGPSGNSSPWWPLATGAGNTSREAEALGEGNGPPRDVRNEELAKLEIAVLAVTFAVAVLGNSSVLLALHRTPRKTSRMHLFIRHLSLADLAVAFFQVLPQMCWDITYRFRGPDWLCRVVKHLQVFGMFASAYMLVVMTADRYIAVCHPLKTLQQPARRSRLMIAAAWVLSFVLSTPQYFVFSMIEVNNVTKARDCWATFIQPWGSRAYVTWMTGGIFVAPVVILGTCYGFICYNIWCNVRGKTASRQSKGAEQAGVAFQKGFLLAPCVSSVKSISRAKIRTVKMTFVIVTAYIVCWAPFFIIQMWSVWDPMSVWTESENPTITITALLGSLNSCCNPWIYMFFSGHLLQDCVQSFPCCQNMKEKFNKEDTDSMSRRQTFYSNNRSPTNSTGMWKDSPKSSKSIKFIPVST

J774.A1 = assay: Inhibition of C5a-induced chemotaxis of mouse J774A.1 cells; assay type: functional, cell-based
Procedure, shortened: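 Mouse J774A.1 cells; chemotaxis induced by C5a, inhibition measured and IC50 (µM) determined.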

[3] = biological target: T1, C5a anaphylatoxin chemotactic receptor 1; assay: Antagonist activity at human C5aR expressed in human PMN cells assessed as inhibition of glucosaminidase release; assay type: functional, cell-based
[4] = biological target: T1, C5a anaphylatoxin chemotactic receptor 1; assay: Inhibition of C5a binding to human C5aR expressed in HEK293 cells; assay type: cell-based
CYP3A4 = CYP3A4 (Homo sapiens, UniProt P08684); assay: Inhibition of CYP3A4 at 10 uM; assay type: ADME
CYP3A4, sequence (P08684 whole entry): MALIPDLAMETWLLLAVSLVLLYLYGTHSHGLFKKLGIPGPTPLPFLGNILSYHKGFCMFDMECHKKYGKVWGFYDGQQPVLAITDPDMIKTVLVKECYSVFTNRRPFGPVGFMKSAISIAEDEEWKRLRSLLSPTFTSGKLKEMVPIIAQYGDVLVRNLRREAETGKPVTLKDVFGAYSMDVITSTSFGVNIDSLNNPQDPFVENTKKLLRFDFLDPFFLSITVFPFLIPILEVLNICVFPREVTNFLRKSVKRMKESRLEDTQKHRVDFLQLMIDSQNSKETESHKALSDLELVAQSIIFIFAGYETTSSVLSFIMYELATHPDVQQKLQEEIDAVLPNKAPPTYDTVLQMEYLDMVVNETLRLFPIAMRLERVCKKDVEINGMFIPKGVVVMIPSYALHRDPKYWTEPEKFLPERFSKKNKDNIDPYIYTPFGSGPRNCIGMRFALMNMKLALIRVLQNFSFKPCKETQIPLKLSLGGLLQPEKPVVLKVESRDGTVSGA

Substance-K receptor = biological target: T2, Substance-K receptor (Homo sapiens, UniProt P21452); assay: Binding affinity to NK2 receptor
T2 sequence (P21452 whole entry): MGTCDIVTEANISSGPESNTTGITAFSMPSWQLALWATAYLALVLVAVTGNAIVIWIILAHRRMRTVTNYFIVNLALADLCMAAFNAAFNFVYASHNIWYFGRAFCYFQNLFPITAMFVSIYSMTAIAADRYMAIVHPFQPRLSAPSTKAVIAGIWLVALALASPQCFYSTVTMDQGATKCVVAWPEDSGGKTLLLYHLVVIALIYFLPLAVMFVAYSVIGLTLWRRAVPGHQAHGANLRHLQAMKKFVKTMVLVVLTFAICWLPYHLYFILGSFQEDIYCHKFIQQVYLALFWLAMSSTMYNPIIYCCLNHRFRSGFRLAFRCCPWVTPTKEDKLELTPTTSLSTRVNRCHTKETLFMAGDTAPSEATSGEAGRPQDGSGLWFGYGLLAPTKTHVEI

Melanocortin receptor 4 = Melanocortin receptor 4 (Homo sapiens, UniProt P32245); assay: Binding affinity to MC4 receptor
Melanocortin receptor 4, sequence (P32245 whole entry): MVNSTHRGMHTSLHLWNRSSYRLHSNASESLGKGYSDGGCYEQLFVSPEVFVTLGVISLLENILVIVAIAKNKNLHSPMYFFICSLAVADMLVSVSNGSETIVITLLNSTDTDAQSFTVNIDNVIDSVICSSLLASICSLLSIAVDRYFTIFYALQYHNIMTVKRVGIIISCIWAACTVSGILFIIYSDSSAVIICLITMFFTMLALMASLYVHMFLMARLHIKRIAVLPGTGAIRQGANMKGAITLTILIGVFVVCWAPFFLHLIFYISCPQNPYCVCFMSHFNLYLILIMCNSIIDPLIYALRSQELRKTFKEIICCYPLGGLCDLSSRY

Nociceptin receptor = Nociceptin receptor (Homo sapiens, UniProt P41146); assay: Binding affinity to ORL1 receptor
Nociceptin receptor, sequence (P41146 whole entry): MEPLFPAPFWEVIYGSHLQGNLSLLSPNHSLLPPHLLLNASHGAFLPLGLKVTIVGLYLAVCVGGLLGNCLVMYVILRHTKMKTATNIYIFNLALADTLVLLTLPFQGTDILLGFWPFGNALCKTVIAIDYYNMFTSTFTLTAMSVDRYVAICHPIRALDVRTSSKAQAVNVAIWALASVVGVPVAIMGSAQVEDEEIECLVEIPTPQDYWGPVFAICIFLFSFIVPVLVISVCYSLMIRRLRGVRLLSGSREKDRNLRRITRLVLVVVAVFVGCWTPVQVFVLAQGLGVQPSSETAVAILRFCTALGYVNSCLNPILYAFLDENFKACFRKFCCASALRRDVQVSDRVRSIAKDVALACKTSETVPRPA

[5] = biological target: T3, C5a anaphylatoxin chemotactic receptor 1 (Homo sapiens) (UniProt P21730); assay: Agonist activity at human C5aR in CD88 transfected RBL cells at 286 uM; assay type: functional, cell-based
T3 sequence (whole entry): T1 sequence (P21730 whole entry)

CC(=O)N[C@@H](Cc1ccccc1)C(=O)N[C@@H](CCCN)C(=O)N1CCC[C@H]1C(=O)N[C@H](CCC(C)C)C(=O)N[C@@H](Cc1ccc(F)cc1)C(=O)N[C@@H](Cc1ccccc1)C(N)=O
IC50 [1]: 71 nM
remaining at 1 h [2]: 65%

CC(C)CC[C@@H](NC(=O)[C@@H]1CCCN1C(=O)[C@H](CCCN)NC(=O)[C@H](Cc1ccccc1)NC(=O)[C@@H]1CC(=O)NC(=O)N1)C(=O)N[C@@H](Cc1ccc(F)cc1)C(=O)N[C@@H](Cc1ccccc1)C(N)=O
IC50 (Vasopressin V1a receptor): 740 nM
IC50 (J774.A1): 420 nM
IC50 [1]: 39 nM
remaining at 1 h [2]: 80%
IC50 [3]: 41 nM
IC50 [4]: 111 nM
inhibition at 10 µM (CYP3A4): 38%
IC50 (Substance-K receptor): 710 nM
IC50 (Melanocortin receptor 4): 13000 nM
IC50 (Nociceptin receptor): > 50000 nM

CC(=O)N[C@@H](Cc1ccccc1)C(=O)N[C@@H](CCCN)C(=O)N1CCC[C@H]1C(=O)N[C@@H](CCC(C)C)C(=O)N[C@H](Cc1ccc(F)cc1)C(=O)N[C@H](Cc1ccccc1)C(N)=O
Activity [5]: 0%

CC(=O)N[C@@H](Cc1ccccc1)C(=O)N[C@H]1CCCNC(=O)[C@H](CCCN=C(N)N)NC(=O)[C@H](Cc2c[nH]c3ccccc23)NC(=O)[C@@H](CC2CCCCC2)NC(=O)[C@@H]2CCCN2C1=O
IC50 (J774.A1): 7100 nM
remaining at 1 h [2]: 10%
inhibition at 10 µM (CYP3A4): 77%

CC(=O)N[C@@H](Cc1ccccc1)C(=O)N[C@@H](CCCN)C(=O)N1CCC[C@H]1C(=O)N[C@H](CCC(C)C)C(=O)N[C@H](Cc1csc2ccccc12)C(=O)N[C@H](Cc1ccccc1)C(N)=O
Activity [5]: 0%

CC(C)CC[C@H](NC(=O)[C@@H]1CCCN1C(=O)[C@H](CCCN)NC(=O)[C@H](Cc1ccccc1)NC(=O)[C@@H]1CC(=O)NC(=O)N1)C(=O)N[C@@H](Cc1ccc(F)cc1)C(=O)N[C@H](Cc1ccccc1)C(N)=O
Activity [5]: 0%

CC(=O)N[C@@H](Cc1ccccc1)C(=O)N[C@@H](CCCN)C(=O)N1CCC[C@H]1C(=O)N[C@H](CCC(C)C)C(=O)N[C@H](Cc1ccc(Cl)c(Cl)c1)C(=O)N[C@H](Cc1ccccc1)C(N)=O
Activity [5]: 7.2%

CC(=O)N[C@@H](Cc1ccccc1)C(=O)N[C@@H](CCCN)C(=O)N1CCC[C@H]1C(=O)N[C@H](CCC(C)C)C(=O)N[C@H](Cc1cccc(Cl)c1)C(=O)N[C@H](Cc1ccccc1)C(N)=O
Activity [5]: 1.2%

CC(=O)N[C@@H](Cc1ccccc1)C(=O)N[C@@H](CCCN)C(=O)N1CCC[C@H]1C(=O)N[C@H](CCC(C)C)C(=O)N[C@@H](Cc1csc2ccccc12)C(=O)N[C@@H](Cc1ccccc1)C(N)=O
IC50 [1]: 27 nM
remaining at 1 h [2]: 1%

CCCC[C@@H]1NC(=O)[C@H](Cc2c[nH]c3ccccc23)NC(=O)[C@@H](CC2CCCCC2)NC(=O)[C@@H]2CCCN2C(=O)[C@@H](NC(=O)[C@H](Cc2ccccc2)NC(C)=O)CCCNC1=O (HELM PEPTIDE1{[ac].F.[Orn].P.[O=C([C@@H](CC1CCCCC1)N[*:1])[*:2]].W.[Nle]}$PEPTIDE1,PEPTIDE1,3:R3-7:R2$$$V2.0)
IC50 [1]: 25 nM

CC(=O)N[C@@H](Cc1ccccc1)C(=O)N[C@H]1CCCNC(=O)[C@H](CCCNC(=N)N)NC(=O)[C@H](Cc2c[nH]c3ccccc23)NC(=O)[C@@H](CC2CCCCC2)NC(=O)[C@H](C)NC1=O
IC50 [1]: 25 nM

CC(=O)N[C@@H](Cc1ccccc1)C(=O)N[C@@H](CCCN)C(=O)N1CCC[C@H]1C(=O)N[C@H](CCC(C)C)C(=O)N[C@@H](Cc1cccc(Cl)c1)C(=O)N[C@@H](Cc1ccccc1)C(N)=O
IC50 [1]: 60 nM
remaining at 1 h [2]: 62%

CC(=O)N[C@@H](Cc1ccccc1)C(=O)N[C@H]1CCCNC(=O)[C@H](CCC/N=C(/N)N[N+](=O)[O-])NC(=O)[C@H](Cc2c[nH]c3ccccc23)NC(=O)[C@@H](CC2CCCCC2)NC(=O)[C@@H]2CCCN2C1=O
IC50 [1]: 570 nM

CC(=O)N[C@@H](Cc1ccccc1)C(=O)N[C@H]1CCCNC(=O)[C@H](CCCN=C(N)N)NC(=O)[C@H](C)NC(=O)[C@@H](CC2CCCCC2)NC(=O)[C@@H]2CCCN2C1=O (HELM PEPTIDE1{[ac].F.[Orn].P.[O=C([C@@H](CC1CCCCC1)N[*:1])[*:2]].A.R}$PEPTIDE1,PEPTIDE1,3:R3-7:R2$$$V2.0)
IC50 [1]: 100000 nM

CC(=O)N[C@@H](Cc1ccccc1)C(=O)N[C@H]1CCCNC(=O)[C@H](CCC(C)C)NC(=O)[C@H](Cc2c[nH]c3ccccc23)NC(=O)[C@@H](CC2CCCCC2)NC(=O)[C@@H]2CCCN2C1=O (HELM PEPTIDE1{[ac].F.[Orn].P.[O=C([C@@H](CC1CCCCC1)N[*:1])[*:2]].W.[CC(C)CC[C@H](N[*:1])C(=O)[*:2]]}$PEPTIDE1,PEPTIDE1,3:R3-7:R2$$$V2.0)
IC50 [1]: 57 nM

CC(=O)N[C@@H](Cc1ccccc1)C(=O)N[C@H]1CCCNC(=O)[C@H](Cc2cccs2)NC(=O)[C@H](Cc2c[nH]c3ccccc23)NC(=O)[C@@H](CC2CCCCC2)NC(=O)[C@@H]2CCCN2C1=O (HELM PEPTIDE1{[ac].F.[Orn].P.[O=C([C@@H](CC1CCCCC1)N[*:1])[*:2]].W.[O=C([C@H](Cc1cccs1)N[*:1])[*:2]]}$PEPTIDE1,PEPTIDE1,3:R3-7:R2$$$V2.0)
IC50 [1]: 22 nM

CC(=O)N[C@@H](C)C(=O)N[C@H]1CCCNC(=O)[C@H](CCCN=C(N)N)NC(=O)[C@H](Cc2c[nH]c3ccccc23)NC(=O)[C@@H](CC2CCCCC2)NC(=O)[C@@H]2CCCN2C1=O (HELM PEPTIDE1{[ac].A.[Orn].P.[O=C([C@@H](CC1CCCCC1)N[*:1])[*:2]].W.R}$PEPTIDE1,PEPTIDE1,3:R3-7:R2$$$V2.0)
IC50 [1]: 23000 nM

CC(=O)N[C@@H](Cc1ccccc1)C(=O)N[C@H]1CCCNC(=O)[C@H](CCCNC(N)=O)NC(=O)[C@H](Cc2c[nH]c3ccccc23)NC(=O)[C@@H](CC2CCCCC2)NC(=O)[C@@H]2CCCN2C1=O
IC50 [1]: 490 nM

CC(=O)N[C@@H](Cc1ccccc1)C(=O)N[C@H]1CCCNC(=O)[C@H](CCCNC(=N)N)NC(=O)[C@H](Cc2c[nH]c3ccccc23)NC(=O)[C@@H](C)NC(=O)[C@@H]2CCCN2C1=O
IC50 [1]: 55000 nM

CC(=O)N[C@@H](Cc1ccccc1)C(=O)N[C@@H](CCCN)C(=O)N1CCC[C@H]1C(=O)N[C@H](CCC(C)C)C(=O)N[C@@H](Cc1ccc(Cl)c(Cl)c1)C(=O)N[C@@H](Cc1ccccc1)C(N)=O
IC50 [1]: 116 nM
remaining at 1 h [2]: 49%

CCC[C@@H]1NC(=O)[C@H](Cc2c[nH]c3ccccc23)NC(=O)[C@@H](CC2CCCCC2)NC(=O)[C@@H]2CCCN2C(=O)[C@@H](NC(=O)[C@H](Cc2ccccc2)NC(C)=O)CCCNC1=O (HELM PEPTIDE1{[ac].F.[Orn].P.[O=C([C@@H](CC1CCCCC1)N[*:1])[*:2]].W.[Nva]}$PEPTIDE1,PEPTIDE1,3:R3-7:R2$$$V2.0)
IC50 [1]: 18 nM

CC(=O)N[C@@H](Cc1ccccc1)C(=O)N[C@@H](CCCN)C(=O)N1CCC[C@H]1C(=O)N[C@H](CC1CCCCC1)C(=O)N[C@@H](Cc1c[nH]c2ccccc12)C(=O)N[C@@H](Cc1ccccc1)C(N)=O (HELM PEPTIDE1{[ac].F.[Orn].P.[O=C([C@@H](CC1CCCCC1)N[*:1])[*:2]].W.F.[am]}$$$$V2.0)
IC50 [1]: 31 nM
remaining at 1 h [2]: 34%

CC(=O)N[C@@H](Cc1ccccc1)C(=O)N[C@@H](CCCN)C(=O)N1CCC[C@H]1C(=O)N[C@H](CCC(C)C)C(=O)N[C@H](Cc1c[nH]c2ccccc12)C(=O)N[C@H](Cc1ccccc1)C(N)=O
Activity [5]: 0%

CC(=O)N[C@@H](Cc1ccccc1)C(=O)N[C@H]1CCCNC(=O)[C@H](CCCN)NC(=O)[C@H](Cc2c[nH]c3ccccc23)NC(=O)[C@@H](CC2CCCCC2)NC(=O)[C@@H]2CCCN2C1=O
IC50 [1]: 18 nM

CC(=O)N[C@@H](Cc1ccccc1)C(=O)N[C@H]1CCCNC(=O)[C@H](C2CCCCC2)NC(=O)[C@H](Cc2c[nH]c3ccccc23)NC(=O)[C@@H](CC2CCCCC2)NC(=O)[C@@H]2CCCN2C1=O (HELM PEPTIDE1{[ac].F.[Orn].P.[O=C([C@@H](CC1CCCCC1)N[*:1])[*:2]].W.[O=C([C@@H](N[*:1])C1CCCCC1)[*:2]]}$PEPTIDE1,PEPTIDE1,3:R3-7:R2$$$V2.0)
IC50 [1]: 38 nM

CC(=O)N[C@@H](Cc1ccccc1)C(=O)N[C@@H](CCCN)C(=O)N1CCC[C@H]1C(=O)N[C@H](CCC(C)C)C(=O)N[C@@H](Cc1c[nH]c2ccccc12)C(=O)N[C@@H](Cc1ccccc1)C(N)=O
IC50 [1]: 63 nM
remaining at 1 h [2]: 37%

CCCC[C@H](NC(=O)[C@H](Cc1c[nH]c2ccccc12)NC(=O)[C@@H](CC1CCCCC1)NC(=O)[C@@H]1CCCN1C(=O)[C@H](CCCN)NC(=O)[C@H](Cc1ccccc1)NC(C)=O)C(N)=O
IC50 [1]: 463 nM
